# High-throughput results deposited in PubChem by The Scripps Research Institute Molecular Screening Center.
# CHO parental Ca = ATP-evoked calcium signal inhibitors, parental CHO, primary screen, counter-screen for OX1R antagonist project, cell-based, fluorescence, Fluo-8 calcium dye. parental CHO-K1, ATP-induced calcium, Fluo-8 fluorescence. inhibition, % at 5.6 µM. 330,000 compounds, 0.63% hits;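 active = inhibition above that plate's mean sample inhibition plus 3 SD, cut at about 26% in these data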;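 note: 0% = ATP-challenged DMSO wells and 100% = DMSO wells without ATP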
#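 Assay system: untransfected parental CHO cell line. Also added: ATP agonist challenge. Dosing: one dose, 5.6 µM nominal. Measured by: Fluo-8 fluorescence. Read-out: % inhibition. Benchmarks: ATP wells versus no-ATP DMSO wells. Repeats: no replicates.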
# GPR7 antagonist = GPR7 receptor antagonists, primary screen, cell-based, fluorescence, single concentration; Neuropeptides B/W receptor type 1 (Homo sapiens), P48145; GPR7-expressing cells, fluorescence antagonist assay; inhibition, % at 4.4 µM; 290,000 compounds, 1.1% hits; in the data active = inhibition above about 16%, passing the limit was not always enough;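 note: cells stimulated with the agonist NPW; 0% = agonist with vehicle and 100% = vehicle without agonist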
# OX1R antag-1 = antagonists of human orexin 1 receptor (OX1R); Orexin/Hypocretin receptor type 1 (Homo sapiens), O43613; OX1R-expressing cells, FRET antagonist read-out; inhibition, % at 6.6 µM; 330,000 compounds, 1.8% hits; in the data active = inhibition mostly above about 38%, no sharp cut-off; inactive = mostly below about 40%;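 note: 0% = agonist challenge alone and 100% = reference antagonist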
# Target sequence (O43613 whole entry, looked up): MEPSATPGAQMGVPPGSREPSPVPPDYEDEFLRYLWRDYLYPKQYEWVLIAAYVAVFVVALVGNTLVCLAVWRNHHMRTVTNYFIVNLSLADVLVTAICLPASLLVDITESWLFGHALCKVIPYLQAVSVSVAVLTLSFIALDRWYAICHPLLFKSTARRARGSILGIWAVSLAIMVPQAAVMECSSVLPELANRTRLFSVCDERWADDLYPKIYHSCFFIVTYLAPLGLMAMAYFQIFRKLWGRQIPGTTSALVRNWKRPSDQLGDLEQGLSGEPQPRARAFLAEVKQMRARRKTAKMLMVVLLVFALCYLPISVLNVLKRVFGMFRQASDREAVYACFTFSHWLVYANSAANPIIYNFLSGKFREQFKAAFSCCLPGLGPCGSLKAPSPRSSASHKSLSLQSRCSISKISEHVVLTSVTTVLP
# GalR3 antag = GalR3 antagonists in HEK293 cells, primary screen, cell-based, fluorescence readout | Galanin receptor type 3 (Homo sapiens), O60755 | HEK293 GalR3-CNG cAMP membrane potential fluorescence; galR3 body fused to GalR1 C-terminus | inhibition, % at 3 µM | 360,000 compounds, 0.44% hits;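 active = inhibition above the screen-wide average plus 3 SD, cut at about 13% in these data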;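 note: forskolin and galanin both at EC90 stimulate the cells; cAMP rise reported by CNG channel membrane potential dye signal; 0% = forskolin plus galanin with DMSO and 100% = forskolin alone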
# Target sequence (O60755 1-299 limits assumed): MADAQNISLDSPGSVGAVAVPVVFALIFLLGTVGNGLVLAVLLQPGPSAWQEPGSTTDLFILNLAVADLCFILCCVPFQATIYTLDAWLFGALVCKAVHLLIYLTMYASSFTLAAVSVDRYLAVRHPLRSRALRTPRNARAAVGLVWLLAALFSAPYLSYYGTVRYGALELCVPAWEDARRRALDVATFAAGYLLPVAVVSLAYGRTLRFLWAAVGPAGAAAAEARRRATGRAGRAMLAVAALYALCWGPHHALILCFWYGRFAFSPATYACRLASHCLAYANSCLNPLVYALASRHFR
# OX1R antag-2 = OX1R (HCRTR1) antagonists, primary screen, fluorescence, CHO/OX1R cells, Fluo-8 calcium, orexin A. Orexin/Hypocretin receptor type 1 (Homo sapiens), O43613. Fluo-8 calcium fluorescence. inhibition, % at 5 µM. 330,000 compounds, 0.43% hits. AID 434989, 2010;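 active = inhibition above its plate's threshold, mean inhibition of all tested compounds on the plate plus 3 SD, cut at about 37% in these data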;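 note: 0% = orexin A challenge wells and 100% = SB-334867-A antagonist wells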
# GalR3 antag conf = GalR3 antagonist hit confirmation, cell-based, fluorescence, triplicate | inhibition, % at 3 µM | HEK293 GalR3 CNG cAMP biosensor, membrane potential fluorescence; galR3 fused to GalR1 carboxy tail; challenged with forskolin and galanin at EC90 | 1,600 compounds, 59% hits | shares compounds with GalR3 antag | AID 652245, 2013;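 active = inhibition above the primary screen's cutoff, the mean inhibition of all screened compounds plus 3 SD, cut at about 13% in these data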;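 note: 0% = forskolin plus galanin and 100% = forskolin alone with DMSO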
# HEK-CNG parental = nonspecific cAMP agonists in parental HEK-CNG cells, counter-screen for GalR3 antagonist project, cell-based, fluorescence, high throughput; shares compounds with GalR3 antag; activation, % at 3 µM; HEK293-CNG parental cells, cAMP membrane potential fluorescence; normalised: DMSO wells 0%, forskolin wells 100%; 1,600 compounds, 10% hits; in the data active = activation above about 1.3%
# * = called active by the depositor; . = not tested or not shown. Only some compounds are listed: those with a hit (about 3.1% of all), similar ones and a draw of the others.
SMILES,CHO parental Ca,GPR7 antagonist,OX1R antag-1,GalR3 antag,OX1R antag-2,GalR3 antag conf,HEK-CNG parental
Cc1ccc(Nc2ccc(C(=O)O)cc2N)cc1,-4.0,-6.3,31.3,15.5*,3.4,2.7,-0.8
COC(=O)CSC1=C(C#N)C(c2ccc3c(c2)OCO3)C2=C(CCCC2=O)N1 (centres undefined),-7.0,18.9,20.2,.,-27.4,.,.
O=C(NC1CCCCCCC1)c1cc(COc2ccc3ncccc3c2)on1,.,-2.8,.,67.8*,.,91.8*,0.5
COc1ccc(NC(=O)Nc2cccc(OC)c2)cc1,5.5,2.7,-0.4,-3.5,-9.7,.,.
Cc1cc(/C=C2/SC(=S)N(c3cccc(Cl)c3)C2=O)c(C)n1-c1cccnc1,45.6*,-2.8,71.4*,89.8*,53.0*,15.1*,0.1
COc1ccc(-c2sc3ccccc3c2-c2ccc(O)cc2)cc1,3.5,.,17.4,-2.9,17.1,.,.
O=C(O)c1ccc(O)c(O)c1,-8.8,-0.9,2.2,13.5*,-7.5,4.3,0.1
Cc1ccc(/C=C/C(=O)O)cc1S(=O)(=O)N1CCc2ccccc2C1,-5.5,-0.9,12.8,15.5*,-20.1,-1.3,0.3
O=C(c1cc(COc2ccc(F)cc2Cl)on1)N1CCCC(OCc2cccnc2)C1 (centres undefined),8.3,-18.2,25.7,6.7,-21.9,.,.
OC(c1ccc(F)c(F)c1)c1nc(-c2ccncc2)cs1 (centres undefined),.,.,.,-6.4,.,.,.
Cc1ccc(NC(=O)CSc2ncn[nH]2)cc1S(=O)(=O)N1CCOCC1,-1.4,-2.9,2.1,18.3*,3.7,7.5,-0.1
COCc1ccc(-c2c(-c3ccsc3)oc(=O)c3cc(OC)c(OC)cc23)cc1,-17.9,.,12.7,-3.2,-22.0,.,.
CCC(O)C1CCN(C(=O)c2cc(COc3ccc4ncccc4c3)on2)CC1 (centres undefined),31.4*,12.7,30.3,101.4*,12.1,91.3*,-0.5
COc1ccc(/C=N/NC(=O)CN(CCc2ccccc2)S(=O)(=O)c2ccc(NC(C)=O)cc2)cc1OC,-20.6,-14.4,15.6,17.1*,-13.4,29.0*,-0.4
COc1ccc(CN2CCC(C(=O)Nc3ccc(Oc4ccccc4)nc3)CC2)cc1F,-17.1,2.4,30.0,62.4*,-13.9,101.2*,0.1
CCOc1ccccc1NC(=O)c1ccc(NC(=O)c2ccco2)cc1,-22.1,-15.4,41.3,.,-12.4,5.8,-1.0
COc1ccccc1Nc1ncccc1[N+](=O)[O-],-2.9,-25.0,19.1,-3.4,4.6,.,.
Cc1ccc(-c2nc(NC(=O)c3nn(C)cc3[N+](=O)[O-])sc2C)cc1,2.9,-1.3,12.9,-2.8,3.7,.,.
CCN(CC(=O)Nc1ccc2c(c1)OCCO2)C(=O)/C=C/c1ccc(F)cc1,-12.6,5.8,2.6,12.8*,-16.9,28.2*,2.4*
Fc1ccc2nc(Nc3nc4c(F)cc(F)cc4s3)sc2c1,10.7,-8.7,21.0,-4.8,-11.2,.,.
CCOCCCNC(=S)N1CCN(Cc2ccc3c(c2)OCO3)CC1,7.9,-10.3,13.9,15.1*,-16.3,0.8,-0.1
Cc1nn(C)c(C(=O)NCc2ccc(Cl)cc2)c1Cl,11.4,-7.9,30.1,81.6*,23.7,100.4*,0.1
Cc1cc(S(=O)(=O)NCc2ccncc2)c(C)cc1Br,46.1*,13.5,26.2,104.2*,12.0,110.8*,-0.3
COc1ccc(Nc2ccc(N3C(=O)CCCC3=O)cc2[N+](=O)[O-])cc1OC,-11.5,-8.8,56.9,-1.9,-14.0,.,.
CCC(=O)Nc1ccc(F)c(Cl)c1,-5.0,-7.5,5.2,.,-5.8,-2.6,0.1
SMILES,CHO parental Ca,GPR7 antagonist,OX1R antag-1,GalR3 antag,OX1R antag-2,GalR3 antag conf,HEK-CNG parental
COCCNC(=O)C(c1ccc(O)cc1)N(Cc1ccccc1)C(=O)CCC(=O)Nc1ccccn1 (centres undefined),-4.4,4.6,15.3,-6.9,0.5,.,.
COc1cc(/C=C/C2=NNC(=O)CC2)cc(OC)c1OC,-11.7,-13.5,3.4,20.2*,-15.9,15.5*,0.2
CCNC(=S)N(Cc1ccc2c(c1)OCO2)C1CC(=O)N(c2ccc(OC)cc2)C1=O (centres undefined),-13.0,4.0,15.8,-4.0,1.0,.,.
Cc1c(C(=O)NCc2ccc(C(C)C)cc2)sc(=O)n1Cc1ccc(S(=O)(=O)N(C)C)cc1,.,.,.,37.4*,.,28.4*,-0.4
CCC(=O)Nc1cccc(-c2cn3cccc(C)c3n2)c1,-11.3,-9.4,15.5,13.0*,-18.8,-0.5,0.0
COc1ccc(Br)cc1CSC(=N)N,-9.3,9.0,16.2,-5.1,-14.1,.,.
C=C1C(=O)C23CCC4C(C)(C(=O)OC)CCCC4(C)C2CCC1(O)C3 (centres undefined),.,.,.,37.3*,.,48.4*,1.6*
Cc1nc2ccc(NC(=O)c3cc(S(=O)(=O)N(C)c4ccccc4)ccc3Cl)cc2s1,39.3,-3.4,40.2,77.9*,14.4,111.9*,-0.6
CCNC(=O)CCn1nc(-c2ccc(C)cc2)c2ccccc2c1=O,-15.4,2.9,2.5,-11.2,-7.6,.,.
COc1cccc(NC(=S)N(CCCN2CCCC2)Cc2ccco2)c1,-5.8,-9.8,13.6,21.0*,-7.6,1.3,0.5
COc1cc2c(cc1OC)/C(=C/C(=O)c1ccc(OC)c([N+](=O)[O-])c1)NCC2,.,-20.9,.,18.6*,.,24.9*,-0.2
COC(C[C@H]1O[C@H]1[C@H](O)[C@H](C)OCc1ccccc1)OC,.,.,.,.,.,0.8,0.3
O=C(Cn1ccccc1=O)Nc1ccc(Cl)c(S(=O)(=O)N2CCCCC2)c1,-6.1,.,4.6,0.7,13.5,.,.
N#C/C(=N\Nc1ccccc1)C(N)=S,-10.1,-6.5,24.8,-0.5,2.5,.,.
CC(C)CCNC(=O)c1onc(CSc2nc3ccccc3[nH]2)c1C(=O)NCCC(C)C,-20.7,-5.3,18.3,-1.7,-23.5,.,.
CS(=O)(=O)N1CCN(c2ccnc3cc(Cl)ccc23)CC1,-15.5,-8.6,11.8,-1.5,-17.8,.,.
O=C(COC(=O)C1CCN(c2ccc(C(F)(F)F)cn2)CC1)NCc1ccccc1,-20.8,.,6.8,-3.5,-19.3,.,.
